Paper PMC10240386 (Cell chemical biology, 2023)

Legend:
[1] = target: Pf20S β5 (Plasmodium falciparum, UniProt A0A5K1K7U1+Q8IJT1); experiment: biochemical; type: biochemical
[2] = test system: Dd2β6^A117DK13^R539T; experiment: Parasite growth inhibition, dual resistant strain; type: cell-based, Plasmodium falciparum
[3] = target: human i-20S β5i (Homo sapiens, UniProt P20618+P28062); experiment: Proteasome IC50 determination, human i-20S β5i; type: biochemical
Outline: (§1)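 Human i-20S (0.4 nM) assayed in 20 mM HEPES, 0.5 mM EDTA, 0.1 mg/mL BSA, pH 7.5, with 0.02% SDS and 15 µM Ac-ANW-AMC. Pf20S (1 nM) assayed in 50 mM Tris, 5 mM MgCl2, 1 mM DTT, pH 7.4, with 12 nM PA28α, 0.5 µM WLW-VS and 25 µM suc-LLVY-AMC. Test compound given as a 3-fold series, 100–0.0017 µM final. AMC read at 360/460 nm for 1–2 h; velocities fitted to a dose-response equation. Run in duplicate or triplicate.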

[4] = test system: DHA-resistant clones DR1, DR2, DR4 derived from Dd2; experiment: Standard 72-h in vitro assay on DHA-resistant clones; type: cell-based, Plasmodium falciparum; settings: standard 72-h assay
[5] = test system: Dd2β5^A49S; experiment: Parasite growth inhibition assay, erythrocytic stage; type: cell-based, Plasmodium falciparum
[6] = test system: intracellular Pf20S β5 with the β5^A49S mutation; experiment: Intraparasitic hybrid activation and proteasome inhibition assay; type: cell-based, Plasmodium falciparum; settings: ATZ4 700 nM, Dd2β5^A49S parasites, compared with WT
Outline: (§2)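 Dd2 wild-type and mutant lines grown synchronized to 5–8% parasitemia. Early-trophozoite infected erythrocytes pulsed 6 h with test compound (700 or 800 nM) or DMSO, then washed four times in complete medium. Parasites released with saponin, washed in cold PBS and lysed in 20 mM Tris-HCl, 5 mM MgCl2, 1 mM DTT, pH 7.4. Equal lysate amounts labeled with 2 µM MV151 for 1 h at 37°C, separated by SDS-PAGE and scanned on the TAMRA channel.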

[7] = test system: Dd2β6^A117D; experiment: Parasite growth inhibition assay, erythrocytic stage; type: cell-based, Plasmodium falciparum
[8] = test system: Pf20Sβ6^A117D; experiment: Blocking of MV151 labeling in parasite lysate; type: binding, Plasmodium falciparum; settings: 1 h preincubation of Dd2β6^A117D lysate
Outline: (§3)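 Dd2 wild-type or mutant parasite pellets lysed on ice for 1 h in 50 mM Tris-HCl, 5 mM MgCl2, 1 mM DTT, pH 7.4, then centrifuged; protein quantified by BCA. 5–10 µg of lysate protein preincubated with test compound for 1 h at 37°C. MV151 added at 2 µM final for a further 1 h at 37°C, protected from light. Run on 12% Bis-Tris SDS-PAGE and scanned at Cy3/TAMRA (λex 532, λem 560 nm).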

[9] = test system: P. berghei ANKA lux; experiment: In vivo efficacy in mice infected with P. berghei ANKA lux; design: species or system Swiss Webster mice
[10] = test system: HepG2 cells; experiment: HepG2 cell viability assay; type: cell-based; settings: Homo sapiens, HepG2, 72 h, read-out: HepG2
[11] = test system: P. berghei G2025^R551T (K13^R551T); experiment: Modified Peters' 4-day suppressive test for recrudescence, ART-resistant strain; type: in vivo, Swiss Webster mice; settings: ART 50 mg/kg, ATZ4 100 mg/kg i.p. day 0 to day 2
[12] = test system: Pf20S β5 in lysate of Dd2^WT; experiment: Blocking of MV151 labeling in parasite lysate; type: binding, Plasmodium falciparum; settings: 1 h preincubation of Dd2^WT lysate
Outline: as §3

[13] = test system: Pf Dd2^WT; experiment: Parasite growth inhibition assay, erythrocytic stage; type: cell-based, Plasmodium falciparum
[14] = target: human c-20S β5c (Homo sapiens, UniProt P20618+P28074); experiment: Proteasome IC50 determination, human c-20S β5c; type: biochemical
Outline: as §1, with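 “c-20S (0.2” for “i-20S (0.4”, “25” for “15”, “suc-LLVY-AMC.” for “Ac-ANW-AMC.”, “h; linear” for “h;”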

[15] = test system: Pf20Sβ5^A49S; experiment: Blocking of MV151 labeling in parasite lysate; type: binding, Plasmodium falciparum; settings: 1 h preincubation of Dd2β5^A49S lysate
Outline: as §3

[16] = test system: intracellular Pf20S β5 with the β6^A117D mutation; experiment: Intraparasitic hybrid activation and proteasome inhibition assay; type: cell-based, Plasmodium falciparum; settings: ATZ4 700 nM, Dd2β6^A117D parasites, compared with WT
Outline: as §2

With C[C@H]1[C@@H](CC(=O)NCCCC(=O)N[C@@H](CC(=O)NC(C)(C)C)C(=O)NCCNC(=O)c2cc(-c3ccccc3F)ccc2F)O[C@@H]2O[C@@]3(C)CC[C@H]4[C@H](C)CC[C@@H]1[C@@]24OO3 [ATZ4, (S)-N4-(tert-butyl)-N1-(2-(2′,4-difluoro-[1,1′-biphenyl]-3-carboxamido)ethyl)-2-(4-(2-((3R,5aS,6R,8aS,9R,10R,12R,12aR)-3,6,9-trimethyldecahydro-12H-3,12-epoxy[1,2]dioxepino[4,3-i]isochromen-10-yl)acetamido)butanamido)succinamide] the IC50 [1] was 4.3 ± 0.9 nM, the “activity against Pf20S” value ([1]; Pf20S β5) was “potency comparable with that of PI01” and the “potency across Dd2, Dd2β6^A117D, Dd2K13^R539T and Dd2β6^A117DK13^R539T” value [2] was “equipotent”. The IC50 [3] was 200 ± 57 nM, the “susceptibility of DHA-resistant clones compared with WT Dd2” value [4] was “equally susceptible” and the “fold improvement over PI01 against Dd2β5^A49S” value [5] was over 100 fold. The “fold more resistant / reduced potency, Dd2β5^A49S versus parental Dd2” value ([5]; EC50 ratio) was at most 3.6 fold, the EC50 ([5]; Plasmodium falciparum, 72 h, read-out: EC50 Dd2β5^A49S) was 5.9 ± 1.9 nM and the “inhibition of Pf20S β5 labeling by MV151 after 6 h pulse and washing” value [6] was “similarly effective”. For the same compound, the “fold improvement over PI01 against Dd2β6^A117D” value [7] was at least 5 fold, the “fold more resistant / reduced potency, Dd2β6^A117D versus parental Dd2” value ([7]; EC50 ratio) was at most 2.9 fold and the EC50 ([7]; Plasmodium falciparum, 72 h, read-out: EC50 Dd2β6^A117D) was 6.7 ± 2.2 nM. For the same compound, the “blocking of MV151 labeling of β5” value [8] was “prevented PI01 and ATZ4 from inhibiting”, the “effect on parasite load” value ([9]; 10 mg/kg i.p. once daily day 3 to day 6, luminescence on day 7) was “no detectable effect” and the “decrease in parasite load” value ([9]; 25 mg/kg i.p. once daily day 3 to day 6, luminescence on day 7) was 1.2 log10. For the same compound, the “decrease in parasite load” value ([9]; 50 mg/kg i.p. once daily day 3 to day 6, luminescence on day 7, to below the limit of detection) was over 3 log10, the EC50 [10] was 9400 nM and the “mice with positive blood smear on day 6” value [11] was 0%. The “mice with positive blood smear on day 8” value [11] was 0%, the “mice with positive blood smear on day 10” value [11] was 60% and the “blocking of MV151 labeling of β5” value [12] was “dose dependently blocked labeling of β5”. For the same compound, the “times more potent than ART1 against Dd2” value ([13]; EC50 ratio) was 10 times, the EC50 ([13]; Plasmodium falciparum, DD2, Erythrocyte, 72 h, read-out: EC50 Pf Dd2^WT) was 4.3 ± 1.3 nM and the IC50 [14] was 890 ± 140 nM. For the same compound, the “blocking of MV151 labeling of β5” value [15] was “prevented PI01 and ATZ4 from inhibiting” and the “inhibition of Pf20S β5 labeling by MV151 after 6 h pulse and washing” value [16] was “similarly effective”.
